# KCNQ1 inh: blocks the human KCNQ1 potassium channel; P51787; B-score at 10 µM; CHO-K1 KCNQ1, FluxOR thallium flux fluorescence; hits give high values; 310,000 tested, 1.3% active;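 active means compounds whose thallium flux B-score, printed positive for inhibition, exceeds three library SD while starting fluorescence stays within three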;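 further: channel opened by potassium depolarization with thallium stimulus after 20 min compound exposure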
# KCNK9 inh: inhibitors of human KCNK9 two-pore domain potassium channel; B-score at 10 µM; Q9NPC2; 310,000 tested, 1.2% active; HEK293 KCNK9, FluxOR thallium flux fluorescence; hits give low values;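 active means ratio B-score over 3 SD below the library mean, with starting fluorescence within 5 SD of its mean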;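 further: negative B-score means less thallium flux so channel inhibition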
# hERG protect: shields human hERG channel from block by proarrhythmic agents; Q12809; CHO-hERG, FluxOR thallium flux, dofetilide IC70 present; activation (rescue from dofetilide block), less the hit threshold, % at 10 µM; 310,000 tested, 0.51% active; AID 1511;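 active means activation above the mean of controls blocked by dofetilide plus 5 SD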;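 further: thallium influx through hERG after potassium depolarization seen as dye fluorescence rise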
# KCNK3 block: human KCNK3 channel inhibition, primary screen. AID 602410. B-score at 10 µM. CHO-KCNK3 thallium flux, FluxOR fluorescence; hits give low values. O14649. 340,000 tested, 0.84% active;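 active means B-score under library mean minus 4 SD, starting fluorescence ratio at most library mean plus 5 SD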;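 further: more negative B-score means stronger inhibition of thallium flux through KCNK3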
# KCNQ1 act: potentiates or activates the human KCNQ1 potassium channel | P51787 | CHO-K1 KCNQ1, thallium flux FluxOR fluorescence; hits give high values | B-score at 10 µM | 310,000 tested, 0.35% active;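 active means fluorescence ratio B-score, a plate-corrected score, at least three library SD, with initial intensity B-score within 5 SD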
#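 System: Stable KCNQ1 CHO-K1 line | Incubation: 90 min dye loading and 20 min compound exposure, both at room temperature | Measure: Ratio B score | Medium: Assay buffer for compound exposure, DMSO matched across wells | Compound dosing: Single-concentration screen | Probe or stimulus: K+/Tl+ depolarizing stimulus | Measured by: Kinetic FluxOR fluorescence, 10 s baseline plus 110 s post-stimulus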
# Active calls of the source: *; i = inactive; . = no result shown; ! = not active in a repeat. The list is not random: actives were taken first. Their share in the collection is about 3.1%.
SMILES,KCNQ1 inh,KCNK9 inh,hERG protect,KCNK3 block,KCNQ1 act
CC(C)(C)OC(=O)NCCCCCc1nnc(SCc2ccccc2)o1,i,i,-7,i,i
Cc1[nH]n(-c2ccccc2)c(=O)c1N=Nc1nccs1,i,i,114*,i,78*
COc1ccc(-c2ccnc(SCC(=O)c3ccc(OC)c(OC)c3)n2)cc1,i,i,-5,i,i
COc1cc(C)nc(N2CCCC(C(=O)Nc3cc(Cl)ccc3OC)C2)n1 (stereo unspecified),i,-6.8*,-7,i,i
COc1ccccc1-n1c(-c2ccccc2)c[n+]2c1CCc1ccccc1-2,9*!,-7.8*,-20,-9.5*!,i
COc1ccc(N=C2S/C(=C\c3ccc(Cl)c([N+](=O)[O-])c3)C(=O)N2CCN(C)C)cc1,10*,i,-35,i,i
COc1ccc(-c2nnc(Nc3nc4c(OC)cccc4s3)o2)cc1,i,i,12*,i,50*
CCN(CC(=O)Nc1c(F)cccc1F)C(=O)c1cc([N+](=O)[O-])ccc1N1CCCCC1,i,i,-13,i,i
NC(=O)c1cccc(N=Cc2cc(Cl)cc(Cl)c2O)c1,i,i,6.5*,i,10*
Oc1ccc(N=Nc2ccc3c(c2)OCCO3)c(O)c1,i,i,-12,i,i
O=C(Nc1ncc([N+](=O)[O-])s1)c1cccs1,6*!,i,-5,i,i
O=[N+]([O-])c1cccc(/C=C/c2nc3ccc([N+](=O)[O-])cc3[nH]2)c1,9*,i,-35,i,i
CN(CC(=O)Nc1cccc(F)c1)CC(=O)Nc1cccc2ccccc12,.,.,.,-11*,.
COc1ccccc1NC(=O)c1nc(S(=O)(=O)Cc2ccccc2)ncc1Cl,i,i,-8,i,i
COc1ccc(NC(=O)NC2(C(=O)N3CCCCC3)CCCCC2)cc1,i,i,-8,i,i
CCC1C(=O)CC(c2ccc([N+](=O)[O-])cc2)NC1c1ccc([N+](=O)[O-])cc1 (stereo unspecified),8*,i,-15,i,i
CC1CCCN(C(=O)c2ccc(Cl)c(S(=O)(=O)N3CCCCCC3)c2)C1 (stereo unspecified),.,.,.,i,.
c1ccc(C2=Nc3c(ccc4ccccc34)C(c3ccncc3)=NN2)cc1,i,-7.7*,-11,i,i
Oc1ccccc1CN1CCCN(Cc2ccccc2O)C1,i,i,5.0*,i,i
Cc1c(Cl)cccc1NC(=O)CNC(=O)CCS(=O)(=O)c1ccc(F)cc1,.,.,.,i,.
CCOc1ccc2nc(NC(NC(=O)CC)(C(=O)OC)C(F)(F)F)sc2c1 (stereo unspecified),i,i,-2,i,i
Cc1ccccc1N(CC(=O)NC1CCCCC1)C(=O)c1csnn1,i,i,-6,i,i
O=C(COc1cccc2cccnc12)N/N=C/c1ccccc1O,i,i,-15,i,i
CC(C)(C)c1ccc(C(=O)CC(=O)c2cc(Cl)ccc2O)cc1,i,i,7.7*,i,i
O=C(COC(=O)c1cc(S(=O)(=O)N2CCOCC2)c(Cl)cc1Cl)NC1CC1,.,.,.,i,.
SMILES,KCNQ1 inh,KCNK9 inh,hERG protect,KCNK3 block,KCNQ1 act
Cc1cccc(-c2nn(-c3ccccc3)cc2C(=O)N2CCN(C3CCS(=O)(=O)C3)CC2)c1 (stereo unspecified),.,.,.,i,.
CC(NC(=S)NCCc1ccccc1)C(c1cccs1)N1CCN(Cc2ccccc2)CC1 (stereo unspecified),6*,i,-12,i,i
CCCCCn1c(NC(=O)c2ccco2)c(S(=O)(=O)c2ccc(C)cc2)c2nc3ccccc3nc21,10*,i,-4,i,i
O=C(c1cc(-c2ccccc2)on1)N1CCCC1,i,i,5.0*,i,i
O=C(NC(=O)N1CCCc2ccccc21)c1ccccc1,i,i,-18,i,i
Cc1ccc(/C=C/C2=NN(Cc3ccccc3Cl)C(=O)CC2)cc1,11*,i,-6,i,i
